Assay results published in article PMC8856734 (Journal of medicinal chemistry, 2021).
Each block holds one compound with its values, some of them ahead of it.

Assays:
IRF4/MYC axis = test: Immunoblot of MYC and IRF4 in MM.1S cells; type: cell-based; conditions: 24 h, 2.5 μM
Procedure, shortened: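 MM.1S cells exposed 24 h to DMSO or 2.5 μM of test compounds (CBP/EP300-selective and BRD4-selective). Lysates immunoblotted for MYC and IRF4, with β-actin as loading control.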

CBP = conditions: read-out: CBP IC50; cited from earlier work
BRD4 BD1 [1] = molecular target: T1, BRD4 BD1 (Homo sapiens, UniProt O60885); test: BRD4 AlphaScreen assay with biotinylated JQ1; type: binding
CBP bromodomain [2] = molecular target: T2, CBP bromodomain (Homo sapiens, UniProt Q92793); test: Differential scanning fluorometry; type: binding; conditions: for DSF selectivity: CBP and EP300 versus BRD4 BD1, compared with CBP30
BRD4 BD1 [3] = molecular target: T1, BRD4 BD1; test: Differential scanning fluorometry; type: binding; conditions: temperature shift
EP300 (P300) bromodomain = molecular target: T3, EP300 (P300) bromodomain (Homo sapiens, UniProt Q09472); test: Differential scanning fluorometry; type: binding; conditions: temperature shift
T3 sequence (Q09472 1049-1156 limits assumed): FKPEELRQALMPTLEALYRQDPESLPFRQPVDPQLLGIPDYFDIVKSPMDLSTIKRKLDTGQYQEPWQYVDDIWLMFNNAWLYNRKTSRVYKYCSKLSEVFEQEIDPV

CBP bromodomain [4] = molecular target: T2, CBP bromodomain; test: CBP AlphaScreen assay with biotinylated small molecule probe compound C; type: binding; conditions: for loss in inhibitory activity against CBP: other warheads in place of 3,5-dimethylisoxazole; for loss in CBP inhibitory activity: compared to compound 23
H3K27ac level = test: Immunoblot of H3K27ac in MOLM13 cells; type: cell-based; conditions: 2 h
MOLM13 cells = test: CellTiter-Glo cell viability, MOLM13; type: cell-based; conditions: 5 day, ATP-dependent luminescence
Procedure, shortened: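 MOLM13 cells seeded at 500/well in 384-well plates, given serially pre-diluted test compound or reference CBP inhibitor by pin transfer; 5-day incubation, then ATP-dependent luminescence (CellTiter-Glo).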

34 bromodomains = test: BROMOSCAN profiling against 34 bromodomains; type: binding; conditions: 1 μM compound concentration
multiple myeloma lines = test: Cell viability, multiple myeloma lines; type: cell-based; conditions: 5-day incubation
Procedure, shortened: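 Cells seeded at 500/well in 384-well plates; serially pre-diluted test compound added by pin transfer (100 nl). Viability read by CellTiter-Glo luminescence after 5-day incubation. Data normalized to DMSO control; IC50 from nonlinear regression curve fit.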

MYC expression level = test: Immunoblot of MYC in MOLM13 cells; type: cell-based; conditions: 2 h
Procedure, shortened: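 MOLM13 cells seeded in 6-well plates at 1×10^6 cells/well and treated 2 h with DMSO or 3.0 μM test compound or reference CBP inhibitor. Protein extracted in RIPA plus protease inhibitor cocktail, run on Bis-Tris gels, wet-transferred to PVDF. Probed for MYC, β-actin, H3 and H3K27ac with IRDye secondaries.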

T2 sequence (Q92793 1085-1192 limits assumed): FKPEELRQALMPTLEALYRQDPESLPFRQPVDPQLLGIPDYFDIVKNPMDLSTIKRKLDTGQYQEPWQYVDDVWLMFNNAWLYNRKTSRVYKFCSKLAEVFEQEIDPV

SMILES: COc1ccc(CCc2nc3cc(-c4c(C)noc4C)ccc3n2C[C@H](C)N2CCOCC2)cc1Cl [CBP30, reference compound]
IRF4/MYC axis perturbation (IRF4/MYC axis): perturbed | IC50 (CBP): […] | IC50 (BRD4 BD1 [1]): 10.1 ± 0.55 µM

DSF activity against CBP (CBP bromodomain [2]; temperature shift): more active | DSF activity toward BRD4 (BRD4 BD1 [3]): very modest activity | DSF activity against EP300 (EP300 (P300) bromodomain): more active
SMILES: Cc1noc(C)c1-c1ccn2c(NC3CCCCC3)c(CCc3ccccc3)nc2c1 [Compound 7, N-cyclohexyl-7-(3,5-dimethylisoxazol-4-yl)-2-phenethylimidazo[1,2-a]pyridin-3-amine]

loss in inhibitory activity against CBP (CBP bromodomain [4]): greater than 10 fold
SMILES: CN1Cc2cc(-c3ccn4c(NC5CCCCC5)c(CCc5ccccc5)nc4c3)ccc2NC1=O [Compound 9]

loss in inhibitory activity against CBP (CBP bromodomain [4]): greater than 10 fold
SMILES: Cc1[nH]nc2cc(-c3ccn4c(NC5CCCCC5)c(CCc5ccccc5)nc4c3)ccc12 [Compound 10]
IRF4/MYC axis perturbation (IRF4/MYC axis): not with BRD4 inhibitor

loss in inhibitory activity against CBP (CBP bromodomain [4]): greater than 10 fold
SMILES: Cc1noc2cc(-c3ccn4c(NC5CCCCC5)c(CCc5ccccc5)nc4c3)ccc12 [Compound 11]
IRF4/MYC axis perturbation (IRF4/MYC axis): not with BRD4 inhibitor

decrease in CBP inhibitory potency (CBP bromodomain [4]; compared to compound 16): > 5 fold
SMILES: Cc1noc(C)c1-c1ccn2c(NC(C)(C)C)c(CCc3ccccc3)nc2c1 [Compound 13, N-(tert-butyl)-7-(3,5-dimethylisoxazol-4-yl)-2-phenethylimidazo[1,2-a]pyridin-3-amine]

decrease in CBP inhibitory potency (CBP bromodomain [4]; compared to compound 16): > 5 fold
SMILES: COc1ccc(CCc2nc3cc(-c4c(C)noc4C)ccn3c2NC23CC4CC(CC(C4)C2)C3)cc1 [Compound 14, N-((3s,5s,7s)-adamantan-1-yl)-7-(3,5-dimethylisoxazol-4-yl)-2-(4-methoxyphenethyl)imidazo[1,2-a]pyridin-3-amine]

decrease in CBP inhibitory potency (CBP bromodomain [4]; compared to compound 16): ~2 fold
SMILES: COc1ccc(CCc2nc3cc(-c4c(C)noc4C)ccn3c2NCCN2CCOCC2)cc1 [Compound 15]

increase in CBP inhibitory potency (CBP bromodomain [4]; compared to compound 7): 5 fold
SMILES: COc1ccc(CCc2nc3cc(-c4c(C)noc4C)ccn3c2NC2CCCCC2)cc1 [Compound 16, N-cyclohexyl-7-(3,5-dimethylisoxazol-4-yl)-2-(4-methoxyphenethyl)imidazo[1,2-a]pyridin-3-amine]
DSF selectivity (CBP bromodomain [2]): greater selectivity than the known inhibitor, CBP30

decrease in CBP inhibitory potency (CBP bromodomain [4]; compared to compound 16): ~3 fold
SMILES: COc1ccc(CCc2nc3cc(-c4c(C)noc4C)ccn3c2NC(C)C)cc1 [Compound 17, 7-(3,5-dimethylisoxazol-4-yl)-N-isopropyl-2-(4-methoxyphenethyl)imidazo[1,2-a]pyridin-3-amine]

decrease in CBP inhibitory potency (CBP bromodomain [4]; compared to compound 16): > 5 fold
SMILES: COc1ccc(CCc2nc3cc(-c4c(C)noc4C)ccn3c2NC(C)(C)C)cc1 [Compound 18]

decrease in CBP inhibitory potency (CBP bromodomain [4]; compared to compound 16): ~ 4 fold
SMILES: CCCOc1ccc(CCc2nc3cc(-c4c(C)noc4C)ccn3c2NC2CCCCC2)cc1 [Compound 20]

decrease in CBP inhibitory potency (CBP bromodomain [4]; compared to compound 16): 10 fold
SMILES: COc1ccc(CCc2nc3cc(-c4c(C)noc4C)ccn3c2NCc2ccccc2)cc1 [Compound 21]

decrease in CBP inhibitory potency (CBP bromodomain [4]; compared to compound 16): 10 fold
SMILES: COc1ccc(CCc2nc3cc(-c4c(C)noc4C)ccn3c2NCc2ccc(Cl)cc2)cc1 [Compound 22]

more potent against CBP (CBP bromodomain [4]; compared to compound 16): 2 fold
SMILES: COc1ccc(CCc2nc3cc(-c4c(C)noc4C)ccn3c2NC2CCCCC2)cc1Cl [Compound 23, 2-(3-chloro-4-methoxyphenethyl)-N-cyclohexyl-7-(3,5-dimethylisoxazol-4-yl)imidazo[1,2-a]pyridin-3-amine]
IRF4/MYC axis perturbation (IRF4/MYC axis): perturbed | H3K27ac level (H3K27ac level): reduced the H3K27ac level similar to CBP30 | MOLM13 cell growth inhibition (MOLM13 cells): IC50 values similar to CBP30 | DSF selectivity (CBP bromodomain [2]): greater selectivity than the known inhibitor, CBP30 | BROMOSCAN binding and selectivity (34 bromodomains): better binding and selectivity compared to compound 7 and 16 | MM cell growth inhibition (multiple myeloma lines): IC50 values similar to CBP30 | MYC level (MYC expression level): caused MYC depletion

loss in CBP inhibitory activity (CBP bromodomain [4]): ~ 10 fold
SMILES: COc1ccc(CCc2nc3cc(-c4c(C)noc4C)ccn3c2NC2CCCCC2)cc1OC [Compound 32]

loss in CBP inhibitory activity (CBP bromodomain [4]): 49 fold | loss in BRD4 inhibitory activity (BRD4 BD1 [1]; compared to compound 23): 4 fold
SMILES: COc1ccc(CCc2nc3cc(-c4c(C)noc4C)ccn3c2NC(C)C)cc1OC [Compound 33, 2-(3,4-dimethoxyphenethyl)-7-(3,5-dimethylisoxazol-4-yl)-N-isopropylimidazo[1,2-a]pyridin-3-amine]
